# Measurements published in ChEMBL document CHEMBL4680111, “Target Validation and Identification of Novel Boronate Inhibitors of the Plasmodium falciparum Proteasome” (J Med Chem, 2018).
# pIC50: −log10 of the molar value. Activity calls are given as the source filed them. The rule behind the calls is not given here.
# Columns and labels:
# [1] = tested on: Plasmodium falciparum; experiment: Antiplasmodial activity against sorbitol synchronized ring stage Plasmodium falciparum 3D7 assessed as reduction in parasitemia incubated for 72 hrs by Syto-61 staining dye based flow cytometry analysis; format: functional; settings: read-out: LD50 (the source's name)
# Method in brief: (§1)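 Sorbitol-treated ring-stage parasites in O+ human erythrocytes were incubated with compound for 72 h, and viability was read in the second cycle. Read-out was Syto-61 (2 µM) flow cytometry of parasitemia, normalized to untreated and 2 µM DHA-killed controls. Mean ± SEM of three independent experiments.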
# [2] = target: T1, Proteasome subunit beta type-6 (Homo sapiens, UniProt P28072); experiment: Inhibition of human 20S constitutive proteasome beta 1 subunit caspase-like activity using fluorogenic peptide Ac-nLPnLD-AMC as substrate in presence of PA28alpha incubated for 1 to 2 hrs by fluorescence microplate reader assay
# T1 sequence (P28072 whole entry): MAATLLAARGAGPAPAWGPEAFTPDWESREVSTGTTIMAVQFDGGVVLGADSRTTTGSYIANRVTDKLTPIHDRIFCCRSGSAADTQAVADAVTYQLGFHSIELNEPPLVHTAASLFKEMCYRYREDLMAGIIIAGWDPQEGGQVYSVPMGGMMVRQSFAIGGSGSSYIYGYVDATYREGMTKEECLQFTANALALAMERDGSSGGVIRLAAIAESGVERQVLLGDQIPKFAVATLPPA
# [3] = Inhibition of Plasmodium falciparum 20S proteasome beta 5 subunit chymotrypsin-like activity using fluorogenic peptide Ac-WLA-AMC as substrate in presence of PA28alpha incubated for 1 to 2 hrs by fluorescence microplate reader assay
# [4] = target: T2, Proteasome Macropain subunit MB1 (Homo sapiens, UniProt P28074); experiment: Inhibition of human 20S constitutive proteasome beta 5 subunit chymotrypsin-like activity using fluorogenic peptide Ac-WLA-AMC as substrate in presence of PA28alpha incubated for 1 to 2 hrs by fluorescence microplate reader assay
# T2 sequence (P28074 whole entry): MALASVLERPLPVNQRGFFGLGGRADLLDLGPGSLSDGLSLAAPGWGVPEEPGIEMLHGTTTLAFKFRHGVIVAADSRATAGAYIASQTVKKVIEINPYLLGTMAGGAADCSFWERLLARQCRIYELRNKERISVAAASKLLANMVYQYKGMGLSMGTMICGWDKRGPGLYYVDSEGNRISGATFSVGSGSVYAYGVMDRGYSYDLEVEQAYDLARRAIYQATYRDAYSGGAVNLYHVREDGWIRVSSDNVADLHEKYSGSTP
# [5] = tested on: Plasmodium falciparum; experiment: Antiplasmodial activity against DHA-sensitive and sorbitol synchronized ring stage forms of Plasmodium falciparum Cam3.II^rev expressing K13 wild-type genotype assessed as reduction in parasitemia incubated for 3 hrs by pulse exposure based Syto-61 staining dye based flow cytometry analysis; format: functional; settings: read-out: LD50 (the source's name)
# Method in brief: (§2)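 Tightly synchronized early-ring parasites (1-3 h post-invasion) exposed to compound for 3 h, then viability assessed in the next cycle. Cells stained with 2 µM Syto-61 and parasitemia read by flow cytometry, normalized to untreated and kill controls (2 µM DHA, 48-72 h). Mean ± SEM of three independent experiments.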
# [6] = tested on: Plasmodium falciparum; experiment: Antiplasmodial activity against DHA-resistant and sorbitol synchronized ring stage forms of Plasmodium falciparum Cam3.II^R539T expressing K13 mutant assessed as reduction in parasitemia incubated for 3 hrs by pulse exposure based Syto-61 staining dye based flow cytometry analysis; format: functional; settings: read-out: LD50 (the source's name); method in brief: as §2
# [7] = Inhibition of Plasmodium falciparum 20S proteasome beta 2 subunit trypsin-like activity using fluorogenic peptide Ac-WLR-AMC as substrate in presence of PA28alpha incubated for 1 to 2 hrs by fluorescence microplate reader assay
# [8] = tested on: Plasmodium falciparum 3D7; experiment: Inhibition of 20S proteasome beta 5 subunit in bortezomib-resistant Plasmodium falciparum 3D7 assessed as inhibition of BMV037 probe labeling at 1 to 10 uM incubated for 1 hr by SDS-PAGE analysis; settings: dose 1-10 µM
# [9] = target: T3, Proteasome subunit beta type-9 (Homo sapiens, UniProt P28065); experiment: Inhibition of human 20S immunoproteasome beta 1 subunit caspase-like activity using fluorogenic peptide Ac-nLPnLD-AMC as substrate in presence of PA28alpha incubated for 1 to 2 hrs by fluorescence microplate reader assay
# T3 sequence (P28065 whole entry): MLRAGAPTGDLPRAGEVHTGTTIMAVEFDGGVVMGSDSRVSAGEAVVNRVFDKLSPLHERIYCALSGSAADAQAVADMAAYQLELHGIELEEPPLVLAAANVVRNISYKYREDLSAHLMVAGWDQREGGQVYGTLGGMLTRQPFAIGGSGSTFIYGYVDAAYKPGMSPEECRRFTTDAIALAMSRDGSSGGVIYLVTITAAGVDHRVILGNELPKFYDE
# [10] = target: T4, Proteasome subunit beta type-10 (Homo sapiens, UniProt P40306); experiment: Inhibition of human 20S immunoproteasome beta 2 subunit trypsin-like activity using fluorogenic peptide Ac-WLR-AMC as substrate in presence of PA28alpha incubated for 1 to 2 hrs by fluorescence microplate reader assay
# T4 sequence (P40306 whole entry): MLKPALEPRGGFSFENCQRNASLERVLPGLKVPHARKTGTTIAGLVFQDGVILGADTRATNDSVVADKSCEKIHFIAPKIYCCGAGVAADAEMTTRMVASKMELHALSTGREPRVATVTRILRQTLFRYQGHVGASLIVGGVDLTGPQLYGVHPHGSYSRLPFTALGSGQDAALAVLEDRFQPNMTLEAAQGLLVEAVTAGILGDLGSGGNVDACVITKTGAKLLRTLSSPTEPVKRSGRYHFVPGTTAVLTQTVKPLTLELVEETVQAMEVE
# [11] = Inhibition of Plasmodium falciparum 20S proteasome beta 1 subunit caspase-like activity using fluorogenic peptide Ac-nLPnLD-AMC as substrate in presence of PA28alpha incubated for 1 to 2 hrs by fluorescence microplate reader assay
# [12] = target: T5, Proteasome subunit beta type-8 (Homo sapiens, UniProt P28062); experiment: Inhibition of human 20S immunoproteasome beta 5 subunit chymotrypsin-like activity using fluorogenic peptide Ac-WLA-AMC as substrate in presence of PA28alpha incubated for 1 to 2 hrs by fluorescence microplate reader assay
# T5 sequence (P28062 whole entry): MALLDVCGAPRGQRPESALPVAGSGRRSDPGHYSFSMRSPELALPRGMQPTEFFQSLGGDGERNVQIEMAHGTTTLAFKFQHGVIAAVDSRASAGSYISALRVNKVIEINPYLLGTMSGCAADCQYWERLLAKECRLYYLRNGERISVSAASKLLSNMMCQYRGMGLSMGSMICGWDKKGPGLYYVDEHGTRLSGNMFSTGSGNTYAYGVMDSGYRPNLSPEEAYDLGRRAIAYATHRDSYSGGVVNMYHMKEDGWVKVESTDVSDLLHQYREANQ
# [13] = target: T6, Proteasome subunit beta type-7 (Homo sapiens, UniProt Q99436); experiment: Inhibition of human 20S constitutive proteasome beta 2 subunit trypsin-like activity using fluorogenic peptide Ac-WLR-AMC as substrate in presence of PA28alpha incubated for 1 to 2 hrs by fluorescence microplate reader assay
# T6 sequence (Q99436 whole entry): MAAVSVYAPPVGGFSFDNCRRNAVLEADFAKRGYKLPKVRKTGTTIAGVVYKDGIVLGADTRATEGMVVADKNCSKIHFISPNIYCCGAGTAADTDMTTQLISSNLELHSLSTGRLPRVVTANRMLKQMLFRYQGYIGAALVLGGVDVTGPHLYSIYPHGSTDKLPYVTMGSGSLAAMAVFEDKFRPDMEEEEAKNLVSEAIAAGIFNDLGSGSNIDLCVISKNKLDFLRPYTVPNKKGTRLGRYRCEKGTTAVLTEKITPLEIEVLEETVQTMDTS
# [14] = Selectivity index, ratio of LD50 for cytotoxicity against human HepG2 cells to LD50 for antiplasmodial activity against Plasmodium falciparum 3D7 sorbitol-treated ring stage; format: toxicity, cell-based; settings: read-out: Selectivity Index
# [15] = target: T7, Proteasome subunit beta type-8 (Homo sapiens) (UniProt P28062); experiment: Inhibition of human 20S immunoproteasome beta 5 subunit assessed as inhibition of BMV037 probe labeling at 1 to 10 uM incubated for 1 hr by SDS-PAGE analysis; settings: dose 1-10 µM
# T7 sequence (whole entry): T5 sequence (P28062 whole entry)
# Method in brief: (§3)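 Purified human immuno-20S (20 nM) was incubated with compound at 37°C for 1 h, then labelled with 10 µM BMV037 at 37°C for 2 h. Samples were run on 4-12% Bis-Tris gel with MES buffer, and active subunits were visualised by Cy5 fluorescence.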
# [16] = tested on: Plasmodium falciparum; experiment: Inhibition of proteasome in Plasmodium falciparum trophozoite stage transfected with GFP-DD assessed as reduction in GFP-DD fusion protein degradation at 0.02 to 0.5 uM incubated for 3 hrs in absence of Shield-1 by Western blot analysis; settings: dose 0.02-0.5 µM
# Method in brief: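 GFP-DD reporter parasites were held in Shield-1 for 24 h, washed out, then treated as trophozoites (5% hematocrit, 5% parasitemia) with compound for 3 h at 37°C. […] Representative of four independent experiments.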
# [17] = tested on: Plasmodium falciparum; experiment: Antiplasmodial activity against sorbitol synchronized ring stage bortezomib-resistant Plasmodium falciparum 3D7 clone B1a assessed as reduction in parasitemia incubated for 72 hrs by Syto-61 staining dye based flow cytometry analysis; format: functional; settings: read-out: LD50 (the source's name); method in brief: as §1
# [18] = tested on: Plasmodium falciparum; experiment: Antiplasmodial activity against sorbitol synchronized ring stage bortezomib-resistant Plasmodium falciparum 3D7 clone B2a assessed as reduction in parasitemia incubated for 72 hrs by Syto-61 staining dye based flow cytometry analysis; format: functional; settings: read-out: LD50 (the source's name); method in brief: as §1
# [19] = target: T8, Proteasome Macropain subunit MB1 (Homo sapiens) (UniProt P28074); experiment: Inhibition of human 20S constitutive proteasome beta 5 subunit assessed as inhibition of BMV037 probe labeling at 1 to 10 uM incubated for 1 hr by SDS-PAGE analysis; settings: dose 1-10 µM
# T8 sequence (whole entry): T2 sequence (P28074 whole entry)
# Method in brief: (§4)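 Purified human constitutive 20S (20 nM) was treated with compound at 37°C for 1 h, then labelled with 10 µM BMV037 at 37°C for 2 h. Samples were run on 10% Bis-Tris gel with MOPS buffer, and active subunits were detected by Cy5 fluorescence scan.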
# [20] = target: T9, Proteasome subunit beta type-9 (Homo sapiens) (UniProt P28065); experiment: Inhibition of human 20S immunoproteasome beta 1 subunit assessed as inhibition of BMV037 probe labeling at 1 to 10 uM incubated for 1 hr by SDS-PAGE analysis; settings: dose 1-10 µM; method in brief: as §3
# T9 sequence (whole entry): T3 sequence (P28065 whole entry)
# [21] = target: T10, Proteasome component C5 (Homo sapiens) (UniProt P20618); experiment: Inhibition of human 20S constitutive proteasome beta 1 subunit assessed as inhibition of BMV037 probe labeling at 1 to 10 uM incubated for 1 hr by SDS-PAGE analysis; settings: dose 1-10 µM; method in brief: as §4
# T10 sequence (whole entry): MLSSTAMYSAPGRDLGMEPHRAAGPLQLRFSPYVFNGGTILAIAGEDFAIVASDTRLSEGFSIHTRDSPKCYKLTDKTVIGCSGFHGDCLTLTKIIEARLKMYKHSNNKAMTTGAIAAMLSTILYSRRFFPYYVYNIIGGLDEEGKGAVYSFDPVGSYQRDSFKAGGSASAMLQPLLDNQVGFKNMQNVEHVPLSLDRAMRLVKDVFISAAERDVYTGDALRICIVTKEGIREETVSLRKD
# [22] = tested on: Plasmodium falciparum 3D7; experiment: Inhibition of 20S proteasome beta 1 subunit from bortezomib resistant Plasmodium falciparum 3D7 trophozoite infected erythrocytes assessed as inhibition of BMV037 probe labeling at 1 to 10 uM incubated for 1 hr by SDS-PAGE analysis; settings: dose 1-10 µM
# [23] = tested on: Plasmodium falciparum 3D7; experiment: Inhibition of 20S proteasome beta 5 subunit from bortezomib resistant Plasmodium falciparum 3D7 trophozoite infected erythrocytes assessed as inhibition of BMV037 probe labeling at 1 to 10 uM incubated for 1 hr by SDS-PAGE analysis; settings: dose 1-10 µM
# [24] = tested on: Plasmodium falciparum; experiment: Inhibition of Plasmodium falciparum 20S proteasome beta 2 subunit trypsin-like activity using fluorogenic peptide Ac-WLR-AMC as substrate in presence of PA28alpha at 0.8 uM measured over 5 hrs by fluorescence microplate reader assay
# [25] = tested on: Plasmodium falciparum; experiment: Inhibition of Plasmodium falciparum 20S proteasome beta 1 subunit caspase-like activity using fluorogenic peptide Ac-nLPnLD-AMC as substrate in presence of PA28alpha at 0.8 uM measured over 5 hrs by fluorescence microplate reader assay
# [26] = tested on: Plasmodium falciparum; experiment: Inhibition of Plasmodium falciparum 20S proteasome beta 5 subunit chymotrypsin-like activity using fluorogenic peptide Ac-WLA-AMC as substrate in presence of PA28alpha at 0.8 uM measured over 5 hrs by fluorescence microplate reader assay
smiles,measurement,setting,value
CC(=O)N1CCC[C@H]1C(=O)N[C@@H](C)C(=O)N[C@@H](CC(C)C)B(O)O,LC50,[1],160 nM
same,pIC50,[2],6.49
same,pIC50,[3],5.54
same,pIC50,[4],7.01
same,LC50,[5],1800 nM
same,LC50,[6],1500 nM
same,pIC50,[7],< 5.00
same,inhibition,[8],inactive
same,pIC50,[9],7.89
same,pIC50,[10],< 5.00
same,pIC50,[11],5.52
same,pIC50,[12],7.20
same,pIC50,[13],< 5.00
same,selectivity ratio,[14],15
CC(C)C[C@H](NC(=O)[C@H](Cc1ccccc1)NC(=O)c1cnccn1)B(O)O [BORTEZOMIB],inhibition,[15],Active
same,inhibition,[16],Active
same,LC50,[17],1300 nM
same,LC50,[1],60 nM
same,LC50,[18],1100 nM
same,pIC50,[3],7.28
same,LC50,[5],180 nM
same,inhibition,[19],Active
same,inhibition,[20],Active
same,inhibition,[21],Active
same,LC50,[6],120 nM
same,pIC50,[7],5.80
same,inhibition,[22],Active
same,pIC50,[11],6.49
same,inhibition,[23],Active
CC(C)C[C@H](NC(=O)[C@H](CCc1ccccc1)NC(=O)CN1CCOCC1)C(=O)N[C@@H](Cc1ccccc1)C(=O)N[C@@H](CC(C)C)C(=O)[C@@]1(C)CO1,inhibition,[24],Active
same,inhibition,[25],inactive
same,inhibition,[26],Active
